ADAM17 inh – inhibits human ADAM17; P78536; recombinant ADAM17, EDANS/DABCYL FRET peptide cleavage; inhibition, % at 6.95 µM; 370,000 compounds, 0.83% hits;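 active = inhibition above the mean of compounds lying between control limits plus 3 SD, set per campaign, cut at about 8.5% in these data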;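 also: 0% = DMSO-only wells as the low control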
SKN-1 block – C. elegans SKN-1 inhibition; inhibition, % at 21.8 µM; 360,000 compounds, 0.49% hits; AID 624304; C. elegans VP596 Pgst-4::GFP/RFP ratio, acrylamide-induced, 24 h;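 active = interference check ratio from 0.5 to 1.5 plus GFP to RFP signal ratio inhibition reaching or exceeding a fixed threshold, cut at about 30% in these data, passing the limit was not always enough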
ADAM10 inh – ADAM10 inhibition, QFRET primary screen; inhibition, % at 7 µM; 370,000 compounds, 0.62% hits; recombinant ADAM10, EDANS/DABCYL FRET peptide cleavage, 3 h; O14672;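 active = inhibition above a per-campaign cutoff equal to the mean of compounds falling between control-based bounds plus 3 SD, cut at about 20% in these data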;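 also: 0% = DMSO wells while the 100% control is not disclosed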
Target sequence (O14672 214-748 limits assumed): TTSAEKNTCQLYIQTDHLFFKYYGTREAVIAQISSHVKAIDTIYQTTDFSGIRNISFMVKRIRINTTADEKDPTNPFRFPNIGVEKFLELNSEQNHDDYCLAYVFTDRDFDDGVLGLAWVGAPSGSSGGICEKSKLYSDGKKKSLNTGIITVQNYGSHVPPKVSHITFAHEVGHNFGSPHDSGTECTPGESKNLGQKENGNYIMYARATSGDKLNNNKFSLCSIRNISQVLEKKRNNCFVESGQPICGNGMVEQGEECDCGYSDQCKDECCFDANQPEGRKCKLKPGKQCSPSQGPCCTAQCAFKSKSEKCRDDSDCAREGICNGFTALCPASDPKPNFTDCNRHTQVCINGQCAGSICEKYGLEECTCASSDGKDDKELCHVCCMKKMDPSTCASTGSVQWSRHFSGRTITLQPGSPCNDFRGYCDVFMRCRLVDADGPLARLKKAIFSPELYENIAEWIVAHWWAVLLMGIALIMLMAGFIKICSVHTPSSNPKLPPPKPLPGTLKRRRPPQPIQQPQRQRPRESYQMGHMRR
MPTP inh – blocks calcium-induced mitochondrial swelling | isolated mouse mitochondria, Ca2+ swelling absorbance, 30 min | inhibition, % at 10 µM | 360,000 compounds, 1.4% hits;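 active = inhibition of 50% or more, scaled per plate between neutral and stimulator controls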;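 also: 0% = DMSO wells given calcium and 100% = 1 mM EGTA wells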
MT1-MMP act inh – inhibitors of human MT1-MMP activation; AID 651647; HT1080 RFP-PRO-GFP cells, GFP/RFP ratio fluorescence, overnight; percent of plate control window, DMSO zero; GFP/RFP ratio change, % at 20 µM; P50281; 360,000 compounds, 0.061% hits;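 active = GFP/RFP ratio change of at least 30% with cell ATP level not reduced by more than half and red fluorescence within 50% of control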
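Test system: HT1080 RFP-PRO-GFP cells; Benchmarks: DMSO and RFP-L50D-GFP cell wells; Timing: cells overnight before dosing, compound overnight, 37 °C, 5% CO2; Compound: one 20 µM compound dose with 1% DMSO; Read-out: GFP/RFP fluorescence ratio.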
NR3A LBD binder – modulators (binders) of human NR3A ligand-binding domain. NR3A LBD differential scanning fluorimetry, Tm shift; 0% = protein alone, 100% = glycine-bound protein. 340,000 compounds, 2.5% hits. Tm shift relative to glycine control, % at 25 µM;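 active = melting temperature shift of at least 10% of the positive control shift, at one fixed dose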
Rh123 counter – Rhodamine 123 counter-screen of mitochondrial pore hits. shares compounds with MPTP inh. isolated mitochondria, membrane potential, Rhodamine 123 fluorescence. inhibition, % at 10 µM. 5,000 compounds, 78% hits; in the data active = inhibition above about 22%;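 also: 0% = DMSO vehicle and 100% = positive control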
MPTP abs DR – dose response confirmation of mitochondrial permeability transition pore inhibitors | shares compounds with MPTP inh | isolated mitochondria swelling, absorbance | IC50, µM | 780 compounds, 58% hits; in the data active = IC50 below about 20 µM
MPTP cs DR – counter-screen for mitochondrial permeability transition pore inhibitors, dose response. shares compounds with MPTP inh. isolated mitochondria counterscreen, fluorescence read-out. IC50, µM. 780 compounds, 49% hits; in the data active = IC50 below about 80 µM
Starred values were filed as active, the others as inactive; i = inactive; / = no result given; ! = not confirmed by another sample. A selection: hits, their analogues and other compounds. The true share with any hit is near 4.7%.

SMILES	ADAM17 inh	SKN-1 block	ADAM10 inh	MPTP inh	MT1-MMP act inh	NR3A LBD binder	Rh123 counter	others
CCc1ccc(/C=C/C(=O)c2ccc(N3CCOCC3)cc2)cc1	5	6	14	68*	1	2	14	MPTP abs DR=i;MPTP cs DR=19*
CCOC(=O)c1sc2nc(CC(C)C)c3c(c2c1N)CCC3	-57	-2	-177	8	13	-7	/
Cc1ccc2nc(N(CCCN(C)C)C(=O)CCc3ccccc3)sc2c1	2	4	2	102*	-1	-1	-10	MPTP abs DR=3.7*;MPTP cs DR=>80
Nc1nc(-c2ccc3ccccc3c2)cs1	-17	18	-27	0	3	2	/
O=C(NCC1CCCO1)Nc1cc(Cl)cc(Cl)c1 (configuration not stated)	-2	-10	1	82*	1	0	88*
O=C(CCCC(=O)NNC(=O)Nc1ccccc1)NNC(=O)Nc1ccccc1	2	-5	2	-1	-2	-2	/
O=C(Cc1csc(NC(=O)Nc2ccc(Cl)cc2)n1)NC1CCCC1	3	31	5	94*	5	13*	81*
O=C(Nc1ccc(Cl)cc1)Nc1nnc(-c2ccncc2)s1	-1	3	-6	79*	-9	20*	24*
Cn1nc(C(C)(C)C)cc1NC(=O)Nc1cc(Cl)cc(Cl)c1	1	11	5	84*	16	10	73*
Cc1ccc(-n2nc3c(=O)n(CCCC(=O)NCCc4ccccc4)nc(C)c3c2C)cc1	-4	13	-19	-2	6	3	/
CN(C)S(=O)(=O)N1CCN(CC(O)COc2ccc(-c3ccccc3)cc2)CC1 (configuration not stated)	1	8	7	1	3	1	/
O=C(Nc1cccc(S(=O)(=O)N2CCCCC2)c1)c1ccccc1NS(=O)(=O)c1ccc(F)cc1	-25	8	-42	96*	-13	18*	81*
CCOc1ccc(NS(=O)(=O)c2ccc(N)cc2)cc1	1	-12	0	-1	0	1	/
COc1ccc(CN2C(=O)CS/C2=N/N=C/c2ccccc2)cc1	-4	53*	-8	67*	1	-1	65*
COc1ccc(C2C(C(=O)OC3CCCCC3)=C(C)Nc3nnnn32)c(OC)c1OC (configuration not stated)	1	8	8	-2	-8	1	/
COc1ccc(-c2csc(N)n2)cc1	1	-7	-7	1	5	2	/
O=C(NC(=S)NNC(=O)c1cccs1)c1ccccc1	-5	-4	-5	-1	6	-29	/
COC1CCC2(C)C(=CCC3C4CC(O)CC4(C)CCC32)C1 (configuration not stated)	-3	13	1	81*	4	-1	73*
CN(C)CCCN(C(=O)CCc1ccccc1)c1nc2ccc(Cl)cc2s1	3	3	7	93*	-7	1	-17
CC(C)CN(C(=O)COC(=O)Cc1n[nH]c(=O)c2ccccc12)C1CCS(=O)(=O)C1 (configuration not stated)	-4	4	-7	-1	10	-5	/
Cc1ccc2c(COn3nnc4ccc(S(=O)(=O)N(C)C)cc43)cc(=O)oc2c1C	-5	/	-3	/	/	/	/
O=C(Nc1ccc(F)c(Cl)c1)Nc1csc2ccccc12	-1	-9	3	76*	-8	39*	68*
CC(C)CN(C(=O)COC(=O)C12CC3CC(CC(C3)C1)C2)c1c(N)n(Cc2ccccc2)c(=O)[nH]c1=O	-5	10	-12	0	-51	-2	/
COC(=O)c1sc(=S)n(-c2cccc(Cl)c2)c1N	0	-4	2	2	0	2	/
O=C(N/N=C/c1c[nH]c2ccccc12)c1ccccc1Cl	-4	-1	2	1	-5	-1	/
SMILES	ADAM17 inh	SKN-1 block	ADAM10 inh	MPTP inh	MT1-MMP act inh	NR3A LBD binder	Rh123 counter	others
O=[N+]([O-])c1cc(NS(=O)(=O)c2ccc(Cl)nc2)ccc1Cl	1	-1	4	85*	7	1	97*
Cc1ccc2sc(N(CCCN(C)C)C(=O)c3ccc(S(=O)(=O)N4CCc5ccccc5C4)cc3)nc2c1C	0	-5	6	90*	1	14*	-5	MPTP abs DR=i;MPTP cs DR=>80
Cc1ccc(CNC(=O)Nc2ccccc2)c(C)c1	-4	-5	12	-1	0	0	/
COc1ccc(C2CC(c3ccccc3)=NN2c2ccc(N)cc2)cc1 (configuration not stated)	-30	8	-35	73*	9	-5	71*
COc1ccccc1NS(=O)(=O)c1ccc(N/N=C(\C)C(C)C)c([N+](=O)[O-])c1	6	9	16	76*	2	-8	55*
CC(=O)c1c(C)[nH]c(C(=O)Nc2cccc(S(=O)(=O)N(C)c3ccccc3)c2)c1C	7	1	11	68*	14	-2	79*
Cn1nc(-c2ccccc2)cc1NC(=O)Nc1ccc(F)cc1	0	6	5	66*	4	-4	81*
Cn1c2ccc(F)cc2c2nc3ccccc3nc21	-12	11	-24	1	-8	-3	/
CCC(CC)C(=O)Nc1cccc(C(=O)Nc2ccc(S(N)(=O)=O)cc2)c1	-1	1	-2	-2	0	0	/
CCN(CC)CCNc1ccc(CO)c2sc3ccccc3c(=O)c12	-1	1	-5	60*	-1	-1	-6
Cc1nn(-c2ccccc2)c(C)c1NC(=O)COC(=O)c1cc(Br)ccc1O	-4	8	-9	2	1	1	/
OC1(Cc2ccn[nH]2)CCCCC1	/	/	/	/	/	2	/
Cc1ccc(NC(=O)Nc2nnc(CSCCOc3ccc(Cl)cc3)s2)cc1	-2	7	-10	60*	0	1	0	MPTP abs DR=>100;MPTP cs DR=<2.5*
Cn1cc(CN2CCN(c3ccccc3)CC2)c2ccccc21	-3	-29	-3	61*	2	2	-10	MPTP abs DR=i;MPTP cs DR=>80
CCNC(=O)n1nccc1C(C)Oc1ccccc1 (configuration not stated)	3	-15	1	1	-2	0	/
COc1ccc(S(=O)(=O)O/N=C2\CCSc3ccc(C)cc32)cc1	-4	-11	-11	59*	0	4	37*
